Assay: Toxicity liver stage against HepG2, at 10uM
Type: cell-based
Parameters: test concentration 10 uM, cell line HepG2-A16-CD81EGFP
Settings: human, HepG2-A16-CD81EGFP cells; read-out: INHIBITION
Method in brief: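 Uninfected HepG2-A16-CD81EGFP cells, 3 × 10^3 per well, 1536-well, plated on prespotted compound at 10 μM final, parasite-free screening media added to match infected plates; puromycin 10 μM positive, DMSO 0.5% negative; run in parallel with 48 h PbLuc assay at 37 °C, 5% CO2; viability by CellTiter-Glo luminescence, normalized to controls.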

SMILES | cytotoxicity at 10 µM
Cc1ccc(CNC(=O)C2CCN(C(=O)c3ccco3)CC2)n1C | 2.46%
O=C(NCC1(O)CCc2ccccc21)Nc1ccc2c(c1)OCO2 (configuration not stated) | -11.2%
CCN1C(=O)C[C@@H]2[C@@H]1CCN2S(=O)(=O)c1ccc(OC)cc1 | 0.434%
O=C(C1CCC1)N1C[C@H]2CNC[C@H]2C1 | -4.1%
CCCS(=O)(=O)N1CCOC2(CCCN(c3ncc(F)cn3)C2)C1 (configuration not stated) | 8.22%
CCOC[C@@H]1CC[C@H]2[C@H](CCN2C(=O)c2cnccn2)O1 | -10.6%
O=C(C1CCC1)N1CCC2(COCc3cnc(-c4cccnc4)nc32)C1 (configuration not stated) | 3.5%
Cc1cc(C(=O)N[C@@H]2CCC[C@@H](N3CCOCC3)[C@@H]2O)no1 | -1.61%
O=C(c1cnccn1)N1CCCC(Cc2cncc3ccccc23)C1 (configuration not stated) | -31.4%
Cc1cc(C(N)=O)nc(C2(C)CCCN2Cc2cnn(C)c2C)n1 (configuration not stated) | -20.6%
CCC(=O)N(CC(N)=O)Cc1cccc(Oc2ccccc2)c1 | 9.66%
Cc1ccc(=O)n(Cc2csc(N(C)C3CC3)n2)n1 | 4.09%
Cc1nc(CN2CCCC2C(=O)OCc2ccccc2)oc1C (configuration not stated) | -1.86%
O=C(c1cccc(NCc2cccc(F)c2)c1)N1CCC(O)CC1 | 5.84%
O=C(NCC1(c2cccs2)CCCCC1)N1CCOC(CO)C1 (configuration not stated) | 0.75%
CCCc1csc(-c2ccc(S(C)(=O)=O)cc2)n1 | -2.69%
O=C(c1cnc(-c2ccco2)s1)N1CCOc2ncccc21 | 7.48%
COCCOc1ccc(NC(=O)N(C(C)C)C2CC2)cn1 | -9.59%
O=C(CCc1ccco1)NCC1CCCN1c1cccnn1 (configuration not stated) | -10.8%
CC(C)(C)OC(=O)NCC1CCN(C(=O)c2ccccc2O)CC1 | 8.53%
CC1CCCN(C(=O)Cn2cc(I)cn2)C1 (configuration not stated) | 0.106%

SMILES | cytotoxicity at 10 µM
CCc1ccc(C(=O)Nc2cccc(CN3CCCC3C(N)=O)c2)cc1 (configuration not stated) | -0.268%
Cc1cc(NC(=O)NC2CCCc3c2cnn3CCO)n(C)n1 (configuration not stated) | -15.7%
Cc1ncc2c(n1)CN(C(C(N)=O)c1ccccc1)CC2 (configuration not stated) | 0.66%
N#CCCN(CCC#N)C(=O)CN(C1CC1)C1CCc2ccccc21 (configuration not stated) | 5.92%
O=C(NC1CCN(c2ccccc2OC(F)F)C1)c1c[nH]nn1 (configuration not stated) | -2.54%
CCC1CN(C(=O)c2csc(-c3cnn(C)c3)n2)CCO1 (configuration not stated) | -23.2%
Cn1nnnc1SC1CCCN(c2ccccc2Cl)C1=O (configuration not stated) | 3.71%
CCN(Cc1cnn(C)c1)C(=O)c1cc2ccccc2c(=O)[nH]1 | -7.94%
O=C(Nc1ccccc1F)C1CSCN1C(=O)CCc1ccco1 (configuration not stated) | -4.31%
N#Cc1ccc(NCCCOCC2CCOC2)c(F)c1 (configuration not stated) | 1.1%
Cc1cnn(CCNCc2ccc(OCC(N)=O)cc2)c1 | -0.86%
CCN(Cc1ccco1)C(=O)NCc1nnc2n1CCC2 | -10.3%
O=C(c1cc(Cl)c2c(c1)OCO2)N1CCN(c2nccs2)CC1 | -3.6%
O=C(Cc1c[nH]c2ccccc12)N1CCN(C(=O)c2ccoc2)CC1 | -2.15%
CN(Cc1nnc(C2CC2)n1C)C1CCN(CCc2cccs2)C1 (configuration not stated) | -8.71%
CC(C)c1nc(CN(C)C2CCN(Cc3nc(C4CC4)no3)C2)no1 (configuration not stated) | -9.37%
CCCOc1cc(C)ccc1NC(=O)NCCC(=O)N(C)C | -13.9%
CC(=O)N1CCC2(CC1)C(=O)N(C)c1ccc(F)cc12 | -116%
CC(CCn1cccn1)N1CCC(n2cc(C(C)(C)N)nn2)CC1 (configuration not stated) | -4.78%
CCCNC(=O)N1CCCC2(CCC(=O)N(CCc3c[nH]cn3)C2)C1 (configuration not stated) | 2.67%
COc1cc(F)c(CN2CC[C@@](O)(C3CC3)[C@H](C)C2)cc1OC | 0.0489%

SMILES | cytotoxicity at 10 µM
CCNC(=O)[C@@H]1C[C@H](n2cc(CC3CCCCC3)nn2)CN1 | 1.06%
CCCc1cnc(C)nc1NCCc1nc(C)cc(=O)[nH]1 | -5.1%
O=C(NC1CC1)C1CNCCN1C(=O)CCOc1ccccc1 (configuration not stated) | 2.08%
O=C(c1ccc(-c2nc[nH]n2)cc1)N1CCOC(C(F)(F)F)C1 (configuration not stated) | -2.35%
CC(C)C[C@@H](N)C(=O)N(C)Cc1csc(C(C)C)n1 | -127%
CCCN1CCCC2(CCN(S(=O)(=O)N3CCC(OC)CC3)C2)C1=O (configuration not stated) | 1.48%
CC(Cn1ccnc1)NCc1nncn1C1CCCCC1 (configuration not stated) | -4.54%
Cc1nc[nH]c1CN1CCCC(CNC(=O)c2ccncn2)C1 (configuration not stated) | -0.334%
COc1ccc(N2CCN(C(=O)CCn3nccc3C)CC2(C)C)cc1 | 57.1%
COc1ccc(C(C(=O)O)N2CCC(Cn3cccn3)CC2)c(OC)n1 (configuration not stated) | -9.46%
CN(C)CC(C)(C)Cn1cnc(-c2ccccc2)c1-c1cccc(O)c1 | -5.53%
CCc1ncc(CN2CCC(Oc3ccccc3OC)CC2)cn1 | -8.17%
CCN1CCN(C[C@@H]2CN(c3ncc(Cl)cc3Cl)C[C@@H]2CO)CC1 | -6%
COc1cc(N2CCCC(c3nccn3CCN(C)C)C2)nc(N)n1 (configuration not stated) | -9.6%
COc1cccc(C)c1C(=O)N1C[C@@H](CN(C)C)[C@@H](CO)C1 | -10.4%
COCCNc1nc(C2CCCC2)nc2c1CCNCC2 | -6.4%
CC(C)c1nn(C)c(N(C)C)c1CNCC(O)c1ccccc1 (configuration not stated) | -1.83%
Cc1nc(-c2ccc(Cl)s2)sc1C(=O)NC(C)(C)C(N)=O | -3.04%
Cc1cc(CNc2ccccc2Cl)no1 | -7.77%
CC(C)(C)n1cc(C(=O)N2CCN(Cc3cccnc3)CC2)cn1 | -7.51%
CCc1nccn1C1CCCN(C(=O)c2ccc(NC3CC3)nc2)C1 (configuration not stated) | -11.3%

SMILES | cytotoxicity at 10 µM
CCn1cnnc1CNC(=O)N(C)C(C)c1cccs1 (configuration not stated) | -15.9%
CS(=O)(=O)NCCCNC(=O)NCc1ccccc1 | -3.54%
CCOc1c(Br)cc(/C=C/c2ncc(C(=O)O)s2)cc1OC | -1.26%
COc1ncccc1CNC(=O)c1cc(C)on1 | -20.2%
Cc1oc(C)c(C(=O)NCc2cccc(C(N)=O)c2)c1C | -15.8%
CN(C)CCn1c(=O)n(C)c(=O)c2ccccc21 | -1.48%
Cc1ccc2c(c1)CCC2NCc1c(C)nn(CCO)c1C (configuration not stated) | 11.2%
Cc1noc(C)c1CN1C[C@H](OCC2CC2)[C@H]2COC[C@H]21 | -5.78%
CC(C)NCc1nc(-c2ccc3c(c2)OCO3)c[nH]1 | 6.24%
O=C1Nc2ccccc2C12CCN(Cc1ccccn1)CC2 | -3.45%
CN(C)CCOCc1nnc2n1CCN(Cc1ccsc1)C2 | 3.02%
COc1ccc(-c2n[nH]cc2CNC2CCN(C3CC3)CC2)cc1 | 1.75%
Cc1noc(C)c1CN1CCCC2(CCN(C(=O)NC3CC3)C2)C1 (configuration not stated) | 7.25%
Cc1noc(C)c1CN1CCO[C@H]2CN(C3CCOCC3)C[C@H]21 | -1.41%
CCS(=O)(=O)N1C[C@@H]2CN(Cc3ccco3)CCO[C@@H]2C1 | -122%
Cc1cnc(C(=O)N2CCC3(CCN(Cc4ccccn4)C3=O)C2)cn1 (configuration not stated) | -140%
CO[C@@H]1CCN(C(=O)Cc2ccsc2)[C@H]1Cc1cccnc1 | 6.9%
COCCN1C(=O)[C@@H]2CC[C@H]1CN(c1nccc(C)n1)C2 | 9.73%
CC(C)Cn1cc2nc(N3CCCC(C)C3)[nH]cc-2c1=O (configuration not stated) | 2.22%

From ChEMBL document CHEMBL4513216, “Probing the Open Global Health Chemical Diversity Library for Multistage-Active Starting Points for Next-Generation Antimalarials” (ACS Infect Dis, 2020)
